Rpn11 inh = inhibitors of human proteasome Rpn11 | O00487 | human 26S proteasome, Ub4-pepOG fluorescence polarization; 20S core pre-blocked with epoxomicin | inhibition, % at 20 µM | 360,000 tested, 0.59% active | AID 588493;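 active = inhibition at 20 µM, scaled to each plate's controls, above about 33%, limit read from the data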
Target sequence (O00487 whole entry, looked up): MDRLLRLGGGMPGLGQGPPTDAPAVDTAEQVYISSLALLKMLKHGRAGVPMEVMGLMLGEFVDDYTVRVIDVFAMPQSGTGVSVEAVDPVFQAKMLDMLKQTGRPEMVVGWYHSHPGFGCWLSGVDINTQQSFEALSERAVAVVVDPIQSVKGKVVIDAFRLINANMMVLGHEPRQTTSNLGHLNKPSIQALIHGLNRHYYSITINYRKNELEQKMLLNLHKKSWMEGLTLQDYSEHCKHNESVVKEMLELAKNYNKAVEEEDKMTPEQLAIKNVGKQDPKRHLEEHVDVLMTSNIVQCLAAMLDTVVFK
CSN inh = CSN deneddylation inhibition; 360,000 tested, 0.38% active; Purified CSN, SCF-Nedd8-OG deneddylation, fluorescence polarization; inhibition, % at 12.5 µM;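 active = pattern-corrected inhibition above about 35%, with an unprinted fluorescence ratio check between 0.5 and 1.5, limit read from the data, passing the limit was not always enough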;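 note: 0% = enzyme with substrate and 100% = substrate without enzyme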
Target sequence (Q92905 whole entry, looked up, one chain of several): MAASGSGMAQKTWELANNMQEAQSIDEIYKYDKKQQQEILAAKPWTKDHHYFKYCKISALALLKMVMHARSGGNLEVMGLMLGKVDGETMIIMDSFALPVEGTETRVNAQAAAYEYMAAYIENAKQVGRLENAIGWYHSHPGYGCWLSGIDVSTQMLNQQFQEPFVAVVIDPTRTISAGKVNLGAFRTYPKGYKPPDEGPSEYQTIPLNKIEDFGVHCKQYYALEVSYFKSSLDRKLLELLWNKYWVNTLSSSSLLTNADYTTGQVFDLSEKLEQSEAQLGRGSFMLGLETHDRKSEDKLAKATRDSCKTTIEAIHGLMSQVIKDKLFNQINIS
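Assay system: purified human Csn5 enzyme expressed in HEK293T cells; Input: 0.24 nM Csn5 enzyme, final concentration; Reagent: 10 nM SCFSkp2-Nedd8OG; Compound dosing: 12.5 µM single point; Times: reaction 90 min, room temperature; Technique: fluorescence polarization readout.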
HNF4A DNA FP = change in binding of human HNF4 alpha to DNA. AID 1224865. HNF4a-FITC DNA binding, fluorescence polarization, 1 h. P41235. activity change, % at 10 µM. 360,000 tested, 0.3% active; in the data active = activity change above about 30%, passing the limit was not always enough
TbMetRS inhib = blocks T. brucei methionyl-tRNA synthetase activity; 360,000 tested, 0.4% active; inhibition, % at 11.9 µM; AID 624268; purified T. brucei MetRS, ATP depletion, Kinase-Glo luminescence;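 active = inhibition above a per-plate cutoff of the control wells' mean inhibition plus 3 SD, cut at about 5.5% in these data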;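 note: 0% = DMSO wells median and 100% = median of wells with control inhibitor compound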
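Measured by: Kinase-Glo luciferase luminescence reporting remaining unconsumed ATP. Material: purified T. brucei MetRS enzyme. Doses: 11.9 µM compound single dose, 0.9% DMSO. Medium: HEPES buffer containing pyrophosphatase, BSA, spermine, DTT. Times: 15 min preincubation, 2 h reaction, all 25 °C. Reagent: methionine, ATP and bulk E. coli tRNA.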
PREPL inh = inhibits the human prolyl oligopeptidase-like enzyme; 320,000 tested, 0.68% active; inhibition, % at 5.96 µM; recombinant PREPL, fluorescence polarization activity-based probe; Q4J6C6; in the data active = inhibition above about 43%;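 note: 0% = enzyme with DMSO and 100% = wells lacking enzyme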
Neddyl block = blocks human cullin neddylation; AID 651699; 360,000 tested, 0.58% active; inhibition, % at 25 µM; P61081+Q13564; TR-FRET cullin neddylation, biochemical; in the data active = inhibition above about 36%
CSN5 deneddyl = Csn5 (human) deneddylation inhibition, single-concentration validation | shares compounds with CSN inh | Csn5 deneddylation of SCF-Nedd8OG, fluorescence polarization, 90 min | inhibition, % at 16.6 µM | 540 tested, 62% active | AID 720654; in the data active = inhibition above about 50%;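 note: 0% = DMSO with enzyme and 100% = no enzyme wells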
MMP2 cntr CSN = blocks human MMP-2 in a CSN deneddylation counter-screen | inhibition, % at 16.6 µM | shares compounds with CSN inh | recombinant MMP-2, FRET substrate fluorescence, 60 min | AID 720655 | 540 tested, 33% active;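 active = corrected plate-normalized z-score of 5 or more, or -5 or less, or inhibition of 15% or more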;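 note: plate controls were DMSO wells with enzyme for no effect and buffer wells lacking MMP-2 for full effect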
Thrombin counter = counter-screen for CSN deneddylation inhibitors: bovine thrombin inhibition; shares compounds with CSN inh; bovine thrombin cleavage of Ub4-pepOG, fluorescence polarization; inhibition, % at 16.6 µM; 540 tested, 49% active; AID 720656;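 active = inhibition at or above a set limit, with a fluorescence interference ratio between 0.5 and a set maximum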
* hit, by the source's call; . = no result shown; ! = a repeat was not active. This is a sample that favours compounds with a hit; in the whole collection about 2.4% have one here.

SMILES | Rpn11 inh | CSN inh | HNF4A DNA FP | TbMetRS inhib | PREPL inh | Neddyl block | CSN5 deneddyl | MMP2 cntr CSN | Thrombin counter
Cc1ccc2nc(SCC(=O)Nc3ccc(C(N)=O)cc3)[nH]c2c1 | -7 | -2 | 1 | 0 | -2 | 4 | . | . | .
COc1ccc(NC(=S)Nc2ccc3nsnc3c2)cc1 | -20 | 49* | -4 | 4 | 43 | -33 | 94* | 30* | -28
COc1ccccc1CNC(=O)COC(=O)c1cc(-c2ccco2)nc2ccccc12 | 19 | 49* | -49 | 0 | 10 | 7 | . | 12 | 6
Cc1nnc(-c2ccccc2)c(=O)n1/N=C/c1c(O)ccc2ccccc12 | . | 50* | 19 | -1 | 20 | -16 | 109* | -4 | 30*
O=C(Cn1c(=O)cnc2ccccc21)Nc1cccc(S(=O)(=O)N2CCOCC2)c1 | 5 | -4 | 2 | 1 | 1 | -10 | . | . | .
CCOc1ccc(N(CC(=O)NC2CCCCC2)S(=O)(=O)c2ccccc2)cc1 | -2 | 5 | 1 | -1 | -13 | -4 | . | . | .
CCN1/C(=C/c2ccc3cc(C)ccc3[n+]2CC)Sc2cc(C)ccc21 | . | 56* | 109* | -1 | . | -394 | 60* | -6 | 33
C/C(=N/Nc1ccc([N+](=O)[O-])cc1)c1c[nH]c2ccccc12 | . | 43* | 70* | 1 | . | -51 | 69* | 3 | 22*
N#CC1=C(N)SC(N)=C(C#N)C1c1ccnc2ccccc12 | . | 45* | 39* | -1 | 2 | -191 | 135* | -16 | 30*
CCN1CCN(c2nc3c(c(=O)[nH]c(=O)n3C)n2Cc2cccc(C)c2)CC1 | -1 | 1 | 2 | 0 | . | -4 | . | . | .
CCN(CC(=O)Nc1ccc(NC(C)=O)cc1)C(=O)c1cc(S(=O)(=O)N2CCCCCC2)ccc1OC | -2 | -2 | 4 | 0 | -2 | 9 | . | . | .
CCC1C/C(=C\c2cc(OC)c(OC)cc2OC)C(=O)/C(=C/c2cc(OC)c(OC)cc2OC)C1 (stereo unspecified) | 102* | 35* | 71* | -1 | 13 | 7 | 64* | -10 | 48*
O=[N+]([O-])c1ccc(N2N=C(c3ccco3)CC2c2ccccc2)cc1 (stereo unspecified) | . | 42* | 50* | -1 | 6 | -32 | 83* | -3 | 36*
COc1cccc(CN2CCN(C(=O)[C@H]3O[C@@H](n4cnc5c(N)ncnc54)[C@H](O)[C@@H]3O)CC2=O)c1 | -11 | -4 | 2 | -1 | . | -2 | . | . | .
C=CCOc1ccc(Br)cc1/C=C1/SC(=Nc2ccc(C(=O)O)cc2)NC1=O | 7 | 36* | -3 | 0 | . | 1 | 97* | 7 | 4
Nc1c(Cl)c(Cl)nc(C(=O)OCC(=O)NC2CCCCC2)c1Cl | 8 | 3 | -1 | 0 | 8 | -2 | . | . | .
O=C(O)c1cc(-c2ccco2)nc2ccc(Br)cc12 | 63*! | 42*! | -39 | 1 | 18 | -114 | 81* | 7 | -6
O=C1C(=O)c2ccc(-c3ccccc3)cc2-c2ccccc21 | -2 | 57* | 1 | -2 | 13 | -95 | 50 | 7 | -17
CC(C)CNC(=O)c1ccc(-c2ccc(F)c(F)c2)c2ccoc12 | 12 | -1 | -1 | 0 | . | 13 | . | . | .
CCOc1cc(/C=C2/SC(=S)N(Cc3ccccc3)C2=O)ccc1O | . | 42* | 38* | -1 | -21 | -16 | 59* | -3 | 85*
COc1cccc(-c2cc3nc(Nc4ccc(OC)c(OC)c4)n(C)c(=O)c3s2)c1 | 2 | 4 | 3 | 0 | . | -149 | . | . | .
COc1cccc(/C=C2\SC(=S)N(CCCC(=O)Nc3cccc(C(=O)O)c3)C2=O)c1 | -4 | 1 | 0 | 0 | . | -26 | . | . | .
COc1cc(/C=C2\SC(=S)N(NC(=O)c3ccccc3O)C2=O)ccc1O | . | 50* | 41* | 4 | -157 | -51 | 58* | -5 | 63*
Cc1ccc(C2=NN(S(=O)(=O)c3ccccc3)C(c3ccccc3O)C2)cc1 (stereo unspecified) | . | 61* | 80* | 0 | . | 2 | 57* | 0 | 56*
O=[N+]([O-])c1ccc(N/N=C/c2c[nH]c3ccccc23)c(S(=O)(=O)Nc2ccc(Cl)cc2)c1 | . | 39* | 65* | 0 | 9 | -45 | 82* | 7 | 12
SMILES | Rpn11 inh | CSN inh | HNF4A DNA FP | TbMetRS inhib | PREPL inh | Neddyl block | CSN5 deneddyl | MMP2 cntr CSN | Thrombin counter
COc1ccc(N=C2NC(=O)/C(=C\C=C\c3ccco3)S2)cc1 | 1 | 46* | -19 | 0 | . | -7 | 84* | 14 | 4
NN=C1c2ccccc2C(=O)C1C(=O)C(c1ccccc1)c1ccccc1 (stereo unspecified) | . | 84 | 106 | 0 | . | -29 | . | . | .
O=C(COc1ccccc1)Nc1nc2ccccc2[nH]1 | -7 | -2 | 2 | 1 | -9 | 4 | . | . | .
CCc1ccc(-c2cc3c(=O)n(CC(=O)NCCCN4CCN(CC)CC4)nc(C)n3n2)cc1 | 4 | -3 | 1 | -1 | -26 | 10 | . | . | .
Cc1cc(O)ccc1C1(c2ccc(O)cc2C)OC(=O)c2ccccc21 | 2 | -3 | -2 | 0 | -11 | 1 | . | . | .
Cc1nn(CCO)c2nc(-c3cccs3)cc(C(F)(F)F)c12 | -1 | 0 | 1 | -2 | -4 | . | . | . | .
Cc1cc(/C=C2\SC(=S)NC2=O)c(C)n1-c1ccc(O)cc1 | . | 60* | 99* | 0 | 7 | -13 | 50* | 28* | 50*
COc1cccc(CN2CCNC(=O)C2CC(=O)NCCN2CCCCC2=O)c1 (stereo unspecified) | -4 | 2 | -3 | 0 | 2 | 7 | . | . | .
Cc1cc2nc(C(C)(C)C)c(Cc3cccc(F)c3)n2c(C)c1Br | 6 | -5 | 5 | 0 | . | 11 | . | . | .
CC1C=CC=CC=CC=CC=CC=CC=CC(OC2OC(C)C(O)C(N)C2O)CC2OC(O)(CC(O)CC(O)C(O)CCC(O)CC(O)CC(=O)OC(C)C(C)C1O)CC(O)C2C(=O)O (stereo unspecified) | 44* | 39* | -11 | -1 | . | 35 | 78* | -1 | 15*
CC1(C)O[C@@H]2[C@H](O1)[C@@H](COS(=O)(=O)O)O[C@H]2n1cnc2c(N)ncnc21 | . | . | . | . | 19 | . | . | . | .
O=C(N/N=C/c1ccc(N2CCOCC2)s1)c1ccc(O)cc1 | 6 | 11 | 1 | 0 | . | 21 | . | . | .
O=C1/C(=C/C=C/c2ccco2)SC(=S)N1c1ccc(O)cc1 | 95* | 57* | -3 | 1 | 10 | -9 | 64* | 31* | 42*
O=C(CCNC(=O)c1ccc(Br)cc1)Nc1ncccc1O | -10 | 0 | 0 | 1 | 1 | 3 | . | . | .

From PubChem
